In PMC2223369 (The Journal of General Physiology, 1999):

Columns and labels:
[1] = test system: alpha subunit of type IIA sodium channels; assay: Use-dependent block, conditioning pulse protocol; type: cell-based, rat; conditions: for use-dependent block, conditioning pulse protocol (in words): Fig. 5 and 6; for use-dependent block at 200 mV: wild-type channels, conditioning pulses to 200 mV
[2] = test system: alpha subunit of type IIA sodium channels; assay: Fast peptide block of LqTx-modified sodium channels, whole-cell patch clamp; type: cell-based, rat; conditions: 100 nM LqTx; for k b(0 mV), blocking rate / k u(0 mV), unblocking rate: 1 mM peptide, SEM; for k b(0 mV), blocking rate: calculated from τ and Fss by Eq. 2, mean ± SEM; for k u(0 mV), unblocking rate: calculated from τ and Fss by Eq. 3, mean ± SEM; for fraction of extrapolated peak sodium current unblocked at steady state / fast block of LqTx-modified sodium channels (in words): 1 mM peptide intracellular, 0 mV
Procedure, shortened: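 CHO cells stably expressing the channel alpha subunit, recorded 24 h after subculture; whole-cell patch clamp at 22–25°C. Pipette carries 1 mM test peptide, and recording starts about 20 min after break-in. LqTx-modified currents are elicited by steps from −80 mV to 0 mV. Decay is fit to a single exponential, with Fss = B/(A+B). kb and ku come from τ and Fss.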

sodium channels = conditions: ref Eaholtz et al., cited from earlier work
[3] = test system: alpha subunit of type IIA sodium channels; assay: Recovery from fast block, two-pulse voltage protocol; type: cell-based, rat; conditions: for time constant of recovery from fast block at −80 mV: interpulse −80 mV, mean ± SEM, n = 5
Procedure, shortened: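 CHO cells stably expressing the channel alpha subunit, under whole-cell clamp at 22–25°C with 1 mM test peptide in the pipette; channels LqTx-modified. Two 0-mV test pulses give the ratio I2/I1. The protocol is repeated 20× with the interpulse interval increased by Δt each time. Interpulse voltage is −80, −100, −120 or −140 mV. Recovery versus interval is fit to a single exponential for the time constant.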

[4] = 1 mM peptide, channels not modified by LqTx

NC(=O)[C@@H](N)Cc1ccccc1 [F-NH2, phenylalanine-amide]
use-dependent block, conditioning pulse protocol (in words) [1, 4]: not effective in use-dependent block

Ac-KIFMTK-NH2
k b(0 mV), blocking rate [2]: 2881 ± 263 s⁻¹
k u(0 mV), unblocking rate [2]: 731 ± 8 s⁻¹
use-dependent block, conditioning pulse protocol (in words) [1, 4]: poor use-dependent blocker

DIFMK-NH2
use-dependent block, conditioning pulse protocol (in words) [1, 4]: much less effective than ac-KIFMK-NH2

FM-NH2
use-dependent block, conditioning pulse protocol (in words) [1, 4]: not effective in use-dependent block

KIFM-NH2
fraction of extrapolated peak sodium current unblocked at steady state [2]: 42%
k b(0 mV), blocking rate [2]: 1751 ± 163 s⁻¹
k u(0 mV), unblocking rate [2]: 1283 ± 149 s⁻¹
use-dependent block, conditioning pulse protocol (in words) [1, 4]: substantial use-dependent block

KIFMT-NH2
fast block of LqTx-modified sodium channels (in words) [2]: rapidly blocked LqTx-modified sodium currents
k u(0 mV), unblocking rate [2]: 386 ± 81 s⁻¹
use-dependent block, conditioning pulse protocol (in words) [1, 4]: much less effective than ac-KIFMK-NH2

ac-DIFMT-NH2
fast block of LqTx-modified sodium channels (in words) [2]: did not produce significant fast block
use-dependent block, conditioning pulse protocol (in words) [1, 4]: no effect at all

ac-KAFAK-NH2
use-dependent block, conditioning pulse protocol (in words) [1, 4]: less effective
use-dependent block at 200 mV ([1]; 1 mM peptide): > 60%
fast block of sodium channels (in words) (sodium channels; 1994): did not produce fast block

ac-KIFMK-NH2
time constant of recovery from fast block at −80 mV ([3]; 1 mM peptide, LqTx-modified channels): 0.9 ms
time constant of recovery from fast block at −80 mV ([3]; 1 mM peptide, LqTx-modified channels, SEM): 0.9 ± 0.3 ms
time constant of recovery from fast block at −100 mV ([3]; 1 mM peptide, LqTx-modified channels, interpulse −100 mV, n = 6): 0.6 ± 0.1 ms
time constant of recovery from fast block at −120 mV ([3]; 1 mM peptide, LqTx-modified channels, interpulse −120 mV, n = 6): 0.4 ± 0.1 ms
time constant of recovery from fast block at −140 mV ([3]; 1 mM peptide, LqTx-modified channels, interpulse −140 mV, n = 4): 0.3 ± 0.1 ms
time at which recovery from fast block was half complete ([3]; −80 mV): 0.9 ms
fraction of extrapolated peak sodium current unblocked at steady state [2]: 21%
k u(0 mV), unblocking rate [2]: 587 ± 40 s⁻¹
fractional current (I12/I1) after 10 conditioning pulses to 200 mV, LqTx-modified channels ([1]; 1 mM peptide, 100 nM LqTx, n = 6, mean ± SEM, SEM): 0.03 ± 0.02
use-dependent block in the absence or presence of LqTx ([1]; 1.0 mM peptide, 200-mV conditioning pulses): > 95%
conditioning voltage of half-maximal use-dependent block ([1]; 1 mM peptide, channels not modified by LqTx, Fig. 5 A): +125 mV
use-dependent block with conditioning pulses more positive than 150 mV ([1]; 1.5 mM peptide, three cells, unmodified channels): ~100%
δ of use-dependent block ([1]; mean zδ divided by two (two positive charges)): 0.5
time for half-maximal recovery from use-dependent block ([1]; −80 mV): more than 90 s
δ value of fast block (sodium channels; voltage dependence of fast block, 1998): 0.3

ac-KIQMK-NH2
use-dependent block, conditioning pulse protocol (in words) [1, 4]: did not produce significant block
fast block of sodium channels (in words) (sodium channels; 1994): did not produce fast block
use-dependent block (in words) (sodium channels; 1994): ineffective in use-dependent block

ac-RIFMR-NH2
fast block of LqTx-modified sodium channels (in words) [2]: rapidly blocked LqTx-modified sodium currents
k u(0 mV), unblocking rate [2]: 222 ± 33 s⁻¹
use-dependent block, conditioning pulse protocol (in words) [1, 4]: significantly more potent than ac-KIFMK-NH2

cyclic KIFMK (head to tail)
fast block of LqTx-modified sodium channels (in words) [2]: did not exhibit significant fast block
use-dependent block, conditioning pulse protocol (in words) [1, 4]: nearly as potent in use-dependent block as ac-KIFMK-NH2
use-dependent block at 200 mV ([1]; 1 mM peptide): ~100%
